Screening results: PubChem BioAssay, several laboratories
NS3 helicase inh – inhibitors of HCV NS3 helicase, primary screen, biochemical, Cy5 molecular beacon fluorescence; Hepatitis C virus NS3 helicase; NS3 helicase DNA unwinding; inhibition, % at 10.9 µM; 0.56% of 290,000 active;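 active = inhibition above the mean of all tested compounds plus 3 SD, set per campaign, cut at about 35% in these data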;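 also: 0% = DMSO wells and 100% = thioflavine S control wells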
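System: Hepatitis C virus NS3 helicase domain fragment enzyme | Reagent: Annealed dual-labelled DNA beacon duplex, ATP-started | Compound dosing: 10.9 µM single point, 0.8% DMSO | Incubation: 1 h reaction at 25 °C, ATP-initiated | Technique: Cy5 fluorescence | Evaluation: Percent inhibition from t60/t0 fluorescence ratio | Benchmarks: Low DMSO, high thioflavine S at 110 µM | Replication: Singlicate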
eIF4H inh – human eIF4H binding inhibitors, primary screen, translation initiation inhibitor project, biochemical, uHTS, fluorescence polarization; Eukaryotic translation initiation factor 4H (Homo sapiens), Q15056; eIF4H fluorescence polarization binding assay; inhibition, % at 35 µM; 0.94% of 290,000 active; call rule not given here;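 also: calls also rest on retests at 20 µM and on dose response follow-up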
PABP polyA inh – PABP poly(A) RNA binding inhibitors, primary screen, biochemical, fluorescence polarization, uHTS. inhibition, % at 35 µM. 1% of 290,000 active. AID 2014, 2009; call rule not given here;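 also: calls also rest on retests at 20 µM and on dose response follow-up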
Target sequence (P11940 whole entry, looked up): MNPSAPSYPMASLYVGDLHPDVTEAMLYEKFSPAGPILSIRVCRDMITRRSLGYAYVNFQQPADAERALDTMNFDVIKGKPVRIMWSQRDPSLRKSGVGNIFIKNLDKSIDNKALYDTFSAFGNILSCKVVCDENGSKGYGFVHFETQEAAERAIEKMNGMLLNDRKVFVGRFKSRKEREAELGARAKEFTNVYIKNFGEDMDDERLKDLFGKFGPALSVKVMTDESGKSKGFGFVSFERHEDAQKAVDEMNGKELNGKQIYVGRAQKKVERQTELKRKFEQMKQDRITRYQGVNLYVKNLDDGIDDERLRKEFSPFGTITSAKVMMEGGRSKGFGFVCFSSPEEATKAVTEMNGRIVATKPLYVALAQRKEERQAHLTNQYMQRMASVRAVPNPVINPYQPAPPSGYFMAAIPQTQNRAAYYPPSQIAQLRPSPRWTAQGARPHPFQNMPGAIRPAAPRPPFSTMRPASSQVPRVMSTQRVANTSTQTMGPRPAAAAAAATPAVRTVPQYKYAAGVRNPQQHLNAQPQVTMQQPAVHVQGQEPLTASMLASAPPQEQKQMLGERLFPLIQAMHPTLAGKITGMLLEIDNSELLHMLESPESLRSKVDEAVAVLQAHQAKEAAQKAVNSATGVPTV
DNA FID counter-1 – compounds displacing fluorescent DNA intercalator, primary screen, artefact control for HCV NS3 helicase inhibitor project, biochemical, FID fluorescence. 0.17% of 290,000 active. DNA fluorescent intercalator displacement. AID 1845, 2009. inhibition, % at 7.9 µM;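 also: 0% = vehicle and 100% = reference compound; higher means more ethidium bromide displaced from hairpin DNA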
MLLE-PAM2 inh – inhibitors of PABP1 MLLE–PAM2 peptide binding, primary screen, biochemical, fluorescence polarization, FITC-PAM2, GST-MLLE. Polyadenylate-binding protein 1 (Homo sapiens), P11940. inhibition, % at 20 µM. 0.36% of 360,000 active. AID 588489, 2011; in the data active = inhibition above about 35%, passing the limit was not always enough;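 also: plate controls were DMSO wells with GST-MLLE for no effect and wells lacking GST-MLLE protein for full effect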
HCV core dimer – inhibitors of HCV core protein dimerization, primary screen, biochemical, TR-FRET, high-throughput; inhibition, % at 5 µM; TR-FRET GST/Flag-core106 dimerization, 1536-well; 0.33% of 300,000 active; AID 1899, 2009;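 active = inhibition above the mean of all tested compounds plus 3 SD, set per screening campaign, cut at about 45% in these data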
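Material: Tagged HCV core106 pair (GST and Flag) | Amount: GST-core106 13.5 nM, Flag-core106 17 nM | Medium: KF-containing HEPES buffer, pH 7.45, DTT, CHAPS, BSA | Reagent: Eu donor and XL665 acceptor anti-tag antibodies | Schedule: 4 h at 22.5 °C | Technique: Time-resolved FRET, ex 340 nm, em 617 and 671 nm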
NS3 helicase cf – HCV NS3 helicase inhibitors, retest, confirmation, biochemical, Cy5 molecular beacon fluorescence, triplicate; shares compounds with NS3 helicase inh; 31% of 1,600 active; NS3 helicase DNA unwinding; inhibition, % at 10.9 µM;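 active = inhibition above the mean of all tested compounds plus 3 SD, cutoff set per campaign, cut at about 36% in these data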
DNA FID counter-2 – compounds displacing fluorescent DNA intercalator, artefact control for HCV NS3 helicase inhibitor project, biochemical, FID fluorescence, triplicate; shares compounds with NS3 helicase inh; DNA fluorescent intercalator displacement; inhibition, % at 7.9 µM; 4% of 1,600 active;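 also: 0% = vehicle and 100% = reference compound; higher means more displacement of ethidium bromide from the DNA hairpin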
* = called active by the depositor. In the library only some 2% were active in any assay of this set; here they are far more common. Rule as the data show it, unless noted: active = inhibition above about 37%; inactive = the rest.

Screening COc1ccc(OCc2cc(C(=O)NC3CCOC(C)(C)C3)no2)c2ccccc12 (centres undefined) returned NS3 helicase inh 47*, eIF4H inh 2, PABP polyA inh 14, DNA FID counter-1 -10, MLLE-PAM2 inh -7, HCV core dimer 12, NS3 helicase cf -19 and DNA FID counter-2 -35.
For N#Cc1c(NC(=O)c2ccccc2Cl)n(Cc2ccccc2)c2nc3ccccc3nc12 the results were NS3 helicase inh 41*, eIF4H inh -4, PABP polyA inh 4, DNA FID counter-1 -5, MLLE-PAM2 inh -14, HCV core dimer 20, NS3 helicase cf 38* and DNA FID counter-2 18.
Screening CCN(CCNC(=O)c1ccc(C#N)cc1)c1cccc(C)c1 returned NS3 helicase inh 13, eIF4H inh 7, PABP polyA inh 1, DNA FID counter-1 -6, MLLE-PAM2 inh -3 and HCV core dimer -10.
CCC(CC)C(=O)N(C)c1c(C)nc2c(OCc3cc(Cl)cc(Cl)c3)cccn12 was read as MLLE-PAM2 inh 2.
O=C(CNc1ccc2ccccc2c1)N/N=C/c1ccc([N+](=O)[O-])o1 was read as NS3 helicase inh 55*, eIF4H inh 27, PABP polyA inh -8, DNA FID counter-1 -12, MLLE-PAM2 inh -3, HCV core dimer -8, NS3 helicase cf 0 and DNA FID counter-2 11.
For COc1ccc(-n2c(C(C)n3nc(C)c([N+](=O)[O-])c3C)n[nH]c2=S)cc1 (centres undefined) the results were NS3 helicase inh 4, eIF4H inh -4, PABP polyA inh -72, DNA FID counter-1 -6, MLLE-PAM2 inh -18 and HCV core dimer 4.
CCOC(=O)c1sc2ncn(/N=C/N(C)C)c(=O)c2c1C was read as NS3 helicase inh 41*, eIF4H inh 0, PABP polyA inh -3, DNA FID counter-1 -7, MLLE-PAM2 inh 5, HCV core dimer -3, NS3 helicase cf -5 and DNA FID counter-2 11.
`COc1ccc(NC(=O)c2ccc(Cl)nc2)cc1S(=O)(=O)N1CCOCC1` gave MLLE-PAM2 inh 5.
Screening CCCCCC/C(C)=C1/SC(=S)NC1=O returned NS3 helicase inh 40*, eIF4H inh -3, PABP polyA inh -2, DNA FID counter-1 -5, MLLE-PAM2 inh -44, HCV core dimer 6, NS3 helicase cf 12 and DNA FID counter-2 0.
Screening Cc1cc(O)c(C(=O)/C=C/c2ccccc2)c(=O)o1 returned NS3 helicase inh 43*, eIF4H inh 9, PABP polyA inh -2, DNA FID counter-1 -37, MLLE-PAM2 inh -20, NS3 helicase cf -11 and DNA FID counter-2 2.
CSCCC(NC(=O)c1cncc(Br)c1)C(=O)O (centres undefined) was read as NS3 helicase inh 40*, eIF4H inh -3, PABP polyA inh 6, DNA FID counter-1 -2, MLLE-PAM2 inh 13, HCV core dimer -1, NS3 helicase cf 0 and DNA FID counter-2 -3.
Screening Cc1cccnc1NC(=O)CNC(=O)c1cccs1 returned MLLE-PAM2 inh -12 and HCV core dimer 0.
For C=CCSC1=N/C(=C\c2cc(OCC)c(OC(C)=O)c([N+](=O)[O-])c2)C(=O)S1 the results were NS3 helicase inh 50*, eIF4H inh 96, PABP polyA inh 5, DNA FID counter-1 -24, MLLE-PAM2 inh 27, HCV core dimer -2, NS3 helicase cf 92* and DNA FID counter-2 16.
COc1ccc(-c2csc(NC(=O)C3CC(=O)N(c4ccc5c(c4)OCCO5)C3)n2)cc1 (centres undefined) was read as NS3 helicase inh -2, eIF4H inh 38, PABP polyA inh 7, DNA FID counter-1 -27, MLLE-PAM2 inh 1 and HCV core dimer 33.
CCn1cc(C(=O)O)c(=O)c2cc(F)c(N3CCN(C(=S)NC(=O)c4ccccc4Br)CC3)cc21 was read as NS3 helicase inh 50*, eIF4H inh 22, PABP polyA inh 33, DNA FID counter-1 -5, MLLE-PAM2 inh -48, HCV core dimer 7, NS3 helicase cf 12 and DNA FID counter-2 1.
For CC(=O)Nc1ccc(S(=O)(=O)Nc2nnc(C)s2)cc1 the results were MLLE-PAM2 inh 36.
Screening COCc1cc(C)nc(SCC(=O)Oc2ccccc2)c1C#N returned NS3 helicase inh -2, eIF4H inh 8, PABP polyA inh 13, DNA FID counter-1 -6, MLLE-PAM2 inh 4 and HCV core dimer 10.
Screening Cc1ccc(/C(O)=C2/C(=O)C(=O)N(c3ccccn3)C2c2cccc([N+](=O)[O-])c2)cc1 (centres undefined) returned NS3 helicase inh 48*, eIF4H inh -7, PABP polyA inh 20, DNA FID counter-1 -24, MLLE-PAM2 inh 14, HCV core dimer 9, NS3 helicase cf 28 and DNA FID counter-2 -22.
`O=C(Nc1cccc(-c2cccc(Cl)c2)c1)C1CCN(Cc2nccs2)CC1` gave MLLE-PAM2 inh 1.
O=C(COc1ccccc1)NCc1ccco1 was read as MLLE-PAM2 inh 6.
`O=C(O)CSc1cc(NS(=O)(=O)c2ccc(Br)cc2)c2ccccc2c1O` gave NS3 helicase inh 55*, eIF4H inh 6, PABP polyA inh 7, DNA FID counter-1 -9, MLLE-PAM2 inh 46*, HCV core dimer -13, NS3 helicase cf 70* and DNA FID counter-2 26.
CC1(C)Cc2c(c(-c3ccco3)[nH]c(=O)c2C#N)CS1 was read as NS3 helicase inh 44*, eIF4H inh 122, PABP polyA inh 118, DNA FID counter-1 -7, MLLE-PAM2 inh 61*, HCV core dimer -3, NS3 helicase cf 75* and DNA FID counter-2 7.
For O=C1/C(=C\c2ccco2)SC(=S)N1C1CCCCC1 the results were NS3 helicase inh 39*, eIF4H inh 57*, PABP polyA inh 6, DNA FID counter-1 -10, HCV core dimer 12, NS3 helicase cf 51* and DNA FID counter-2 18.
